From ChEMBL document CHEMBL4049390, “Combination of amino acid/dipeptide with ligustrazine-betulinic acid as antitumor agents” (Eur J Med Chem, 2017)

Experiments:
[1] = Therapeutic index, ratio of IC50 for MDCK cells to IC50 for human A549 cells
In short: (§1)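 Ratios were calculated from MTT IC50 values (72 h exposure, A490 read-out, n = 3). Potency index = cisplatin IC50 / compound IC50. Therapeutic index = MDCK IC50 / tumour-line IC50.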

HepG2 = experiment: Antiproliferative activity against human HepG2 cells after 72 hrs by MTT assay; assay type: functional, cell-based; conditions: HepG2, 72 h
In short: (§2)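 MTT assay. Log-phase cells were seeded at 3×10^3 cells/well and left overnight, then exposed to serial dilutions of compound (DMSO solutions) for 72 h in RPMI 1640 with 10% heat-inactivated FBS at 37 °C, 5% CO2. MTT (5 mg/mL, 20 µL) was added for 4 h at 37 °C and the formazan dissolved in DMSO. A490 was read. % inhibition = (1 − sample OD/control OD)×100; IC50 is the 50% growth-inhibition concentration. Triplicates, n = 3 independent experiments.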

[2] = Therapeutic index, ratio of IC50 for MDCK cells to IC50 for human HepG2 cells; in short: as §1
HeLa [3] = experiment: Antiproliferative activity against human HeLa cells after 72 hrs by MTT assay; assay type: functional, cell-based; in short: as §2
A549 = experiment: Antiproliferative activity against human A549 cells after 72 hrs by MTT assay; assay type: functional, cell-based; conditions: A549, 72 h; in short: as §2
HeLa [4] = experiment: Therapeutic index, ratio of IC50 for MDCK cells to IC50 for human HeLa cells; in short: as §1
HT-29 = experiment: Antiproliferative activity against human HT-29 cells after 72 hrs by MTT assay; assay type: functional, cell-based; conditions: HT-29, 72 h; in short: as §2
[5] = Therapeutic index, ratio of IC50 for MDCK cells to IC50 for human HT-29 cells; in short: as §1
[6] = Therapeutic index, ratio of IC50 for MDCK cells to IC50 for human BGC823 cells; in short: as §1
BGC-823 = experiment: Antiproliferative activity against human BGC823 cells after 72 hrs by MTT assay; assay type: functional, cell-based; conditions: BGC-823, 72 h; in short: as §2
MDCK = experiment: Antiproliferative activity against MDCK cells after 72 hrs by MTT assay; assay type: cell-based; conditions: Canis lupus familiaris; in short: as §2

| IC50 (HepG2) | IC50 (HeLa [3]) | IC50 (A549) | IC50 (HT-29) | IC50 (BGC-823) | SMILES | Ratio IC50 [1] | Ratio IC50 [2] | Ratio IC50 (HeLa [4]) | Ratio IC50 [5] | Ratio IC50 [6] | IC50 (MDCK) |
| --- | --- | --- | --- | --- | --- | --- | --- | --- | --- | --- | --- |
| 3390 nM | 2330 nM | 4080 nM | 3560 nM | 2520 nM | C=C(C)[C@@H]1CC[C@]2(C(=O)OCc3nc(C)c(C)nc3C)CC[C@]3(C)[C@H](CC[C@@H]4[C@@]5(C)CC[C@H](OC(=O)[C@H](C)NC(=O)[C@@H]6CCCN6)C(C)(C)[C@@H]5CC[C@]43C)[C@@H]12 | >10 | >10 | >10 | >10 | >10 | > 40000 nM |
| 2390 nM | 2620 nM | 1260 nM | 2640 nM | 2160 nM | C=C(C)[C@@H]1CC[C@]2(C(=O)OCc3nc(C)c(C)nc3C)CC[C@]3(C)[C@H](CC[C@@H]4[C@@]5(C)CC[C@H](OC(=O)[C@@H](N)CCCCN)C(C)(C)[C@@H]5CC[C@]43C)[C@@H]12 | >10 | >10 | >10 | >10 | >10 | > 40000 nM |
| 2170 nM | 5570 nM | 2450 nM | 4380 nM | 1490 nM | C=C(C)[C@@H]1CC[C@]2(C(=O)OCc3nc(C)c(C)nc3C)CC[C@]3(C)[C@H](CC[C@@H]4[C@@]5(C)CC[C@H](OC(=O)[C@H](C)NC(=O)CN)C(C)(C)[C@@H]5CC[C@]43C)[C@@H]12 | >10 | >10 | >10 | >10 | >10 | > 40000 nM |
